ChEMBL document CHEMBL5223087, “First-in-Class Cyclic Temporin L Analogue: Design, Synthesis, and Antimicrobial Assessment” (J Med Chem, 2021)
Converted amounts (≈) assume the structure as drawn. The source made the active and inactive calls. The calls are words filed in the database; no cut-off is given here. Bridge positions count the residues as written; N and C are the ends. Square brackets hold non-standard residues; d marks the D form. Peptide text beside a SMILES is read from it.

Key:
Escherichia coli = assay: Antimicrobial activity against Escherichia coli ATCC 25922 assessed as reduction in bacterial growth incubated for 16 to 18 hrs by microdilution susceptibility test; format: functional; conditions: time 16-18 hrs
Procedure, shortened: (§1)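 Broth microdilution in Mueller–Hinton broth. Mid-log bacteria at 1 × 10⁶ CFU/mL final, peptide twofold serial dilutions 100 to 0.78 μM final. Incubated 16–18 h at 37 °C. MIC taken as the lowest concentration giving total (100%) growth inhibition.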

HaCaT [1] = assay: Cytotoxicity against human HaCaT cells assessed as reduction in cell viability at 50 uM measured after 2 hrs by MTT assay; format: toxicity, cell-based
Procedure, shortened: (§2)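 HaCaT keratinocytes seeded at 4 × 10⁴/well in DMEM with 4 mM glutamine and 2% FBS, no antibiotics, overnight at 37 °C, 5% CO2. Medium replaced with peptide-containing DMEMg for 2 or 24 h. MTT 0.5 mg/mL in Hank's buffer 4 h, formazan dissolved in acidified isopropanol, A570. Viability as % of untreated cells; mean of three independent experiments ± SEM.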

[2] = Disaggregation property of compound in LPS at 20 uM after 1 hr by Tht fluorescence based assay; format: physicochemical
Procedure, shortened: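 Peptide 20 μM incubated 1 h with LPS 1 mg/mL and ThT 25 μM. Aggregation read as ThT emission at 482 nm, excitation 450 nm. ThT alone and peptide alone served as controls.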

[3] = Membrano-lytic effect in bacterial inner membrane mimic DOPE/DOPG/CL (63:23:12) large unilamellar vesicles at 10 uM by varian cary eclipse fluorescence spectrometry analysis; format: cell membranes
Pseudomonas aeruginosa = assay: Antimicrobial activity against Pseudomonas aeruginosa ATCC 27853 assessed as reduction in bacterial growth incubated for 16 to 18 hrs by microdilution susceptibility test; format: functional; conditions: time 16-18 hrs; procedure, shortened: as §1
HaCaT [4] = assay: Cytotoxicity against human HaCaT cells assessed as reduction in cell viability at 50 uM measured after 24 hrs by MTT assay; format: toxicity, cell-based; procedure, shortened: as §2
HaCaT [5] = assay: Cytotoxicity against human HaCaT cells assessed as reduction in cell viability at 25 uM measured after 2 hrs by MTT assay; format: toxicity, cell-based; procedure, shortened: as §2
[6] = Membrano-lytic effect in bacterial inner membrane mimic DOPE/DOPG/CL (63:23:12) large unilamellar vesicles at 5 to 50 uM by varian cary eclipse fluorescence spectrometry analysis; format: cell membranes; conditions: dose 5-50 µM
[7] = Membrano-lytic effect in bacterial inner membrane mimic DOPG/CL (58:42) large unilamellar vesicles at 50 uM by varian cary eclipse fluorescence spectrometry analysis; format: cell membranes
HaCaT [8] = assay: Cytotoxicity against human HaCaT cells assessed as reduction in cell viability at 3.125 to 100 uM measured after 2 to 24 hrs by MTT assay; format: toxicity, cell-based; conditions: dose lower 3.125 µM, time lower 2 hrs, dose upper 100 µM, time upper 24 hrs; procedure, shortened: as §2
[9] = Induction of DOPG/CL (58:42) large unilamellar vesicles membrane fluidity at 5 uM (reference value: -0.32)
Procedure, shortened: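 LUVs of DOPG/CL 58/42 prepared by extrusion (0.1 μm), Laurdan 1 μM incorporated, hydrated in PBS pH 7.4; lipid 100 μM final. Peptide added at 5 or 30 μM; spectra recorded after 10 min at 25 °C. Fluidity expressed as GP = (I440 − I490)/(I440 + I490).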

[10] = Induction of membrane leakage in DOPE/DOPG/CL (63:23:12) large unilamellar vesicles at 5 to 50 uM incubated for 10 mins; conditions: dose 5-50 µM
Procedure, shortened: (§3)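 Free probe removed by Sephadex G-50 gel filtration. Peptide added at 5–50 μM. ANTS dequenching followed 10 min (excitation 385 nm, emission 512 nm). Leakage normalised to Triton X-100 maximum.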

[11] = Membrano-lytic effect in bacterial inner membrane mimic DOPG/CL (58:42) large unilamellar vesicles at 30 uM by varian cary eclipse fluorescence spectrometry analysis; format: cell membranes
[12] = Induction of DOPG/CL (58:42) large unilamellar vesicles membrane fluidity at 5 uM (reference value: -0.32)
Staphylococcus aureus [13] = assay: Antimicrobial activity against MRSA-resistant Staphylococcus aureus ATCC 43300 assessed as reduction in colony formation at 12.5 uM incubated for 24 hrs by time kill assay; format: functional, organism-based
Staphylococcus aureus [14] = assay: Antimicrobial activity against MRSA-resistant Staphylococcus aureus ATCC 43300 assessed as reduction in colony formation at 12.5 uM incubated for 30 min by time kill assay; format: functional, organism-based
Serum = assay: Proteolytic stability in human serum incubated for 0.25 to 12 hrs by RP-UHPLC analysis; format: ADME, cell-free; conditions: time 0.25-12 hrs
[15] = Induction of membrane leakage in DOPG/CL (58:42) large unilamellar vesicles at 5 to 50 uM incubated for 10 mins; conditions: dose 5-50 µM; procedure, shortened: as §3

Row | Structure (SMILES) | MIC (Escherichia coli) | Activity (HaCaT [1]) | Activity [2] | Activity [3] | MIC (Pseudomonas aeruginosa) | Activity (HaCaT [4]) | Activity (HaCaT [5]) | Activity [6] | Activity [7] | Activity (HaCaT [8]) | Activity [9] | Activity [10] | Activity [11] | Activity [12] | Activity (Staphylococcus aureus [13]) | Activity (Staphylococcus aureus [14]) | Stability (Serum) | Activity [15]
1 | CC[C@H](C)[C@H](NC(=O)[C@H](CCCNC(=N)N)NC(=O)[C@@H]1CCCCn2cc(nn2)C[C@H](NC(=O)[C@H](Cc2ccccc2)NC(=O)[C@H](Cc2c[nH]c3ccccc23)NC(=O)[C@@H]2CCCN2C(=O)[C@@H](NC(=O)[C@@H](N)Cc2ccccc2)C(C)C)C(=O)N[C@@H](CCCCN)C(=O)N[C@@H](Cc2ccccc2)C(=O)N[C@@H](CC(C)C)C(=O)N1)C(=O)N[C@@H](CC(C)C)C(N)=O | > 100 µM | < 40% | Active | Active | > 100 µM | < 20% | 60% | Active | Active |  |  |  |  |  |  |  |  | 
2 | CC[C@H](C)[C@H](NC(=O)[C@H](CCCNC(=N)N)NC(=O)[C@@H]1CCCCNC(=O)CC[C@H](NC(=O)[C@H](Cc2ccccc2)NC(=O)[C@H](Cc2c[nH]c3ccccc23)NC(=O)[C@@H]2CCCN2C(=O)[C@@H](NC(=O)[C@@H](N)Cc2ccccc2)C(C)C)C(=O)N[C@@H](CCCCN)C(=O)N[C@@H](Cc2ccccc2)C(=O)N[C@H](CC(C)C)C(=O)N1)C(=O)N[C@@H](CC(C)C)C(N)=O (H-FVPWFEKF[dL]KRIL-NH2; lactam 6-10) | 25 µM (≈ 42.6 µg/mL) | < 40% |  |  | > 100 µM | < 20% | 60% |  |  |  |  |  |  |  |  |  |  | 
3 | CC[C@H](C)[C@H](NC(=O)[C@H](CCCNC(=N)N)NC(=O)[C@@H]1CCC(=O)NCCCC[C@H](NC(=O)[C@H](Cc2ccccc2)NC(=O)[C@H](Cc2c[nH]c3ccccc23)NC(=O)[C@@H]2CCCN2C(=O)[C@@H](NC(=O)[C@@H](N)Cc2ccccc2)C(C)C)C(=O)N[C@@H](CCCCN)C(=O)N[C@@H](Cc2ccccc2)C(=O)N[C@H](CC(C)C)C(=O)N1)C(=O)N[C@@H](CC(C)C)C(N)=O (H-FVPWFKKF[dL]ERIL-NH2; lactam 6-10) |  |  | Not Active | Active | 100 µM (≈ 170 µg/mL) |  |  | Active |  | Toxic | -0.23 | Active | Active | -0.23 | Active | Active | Stable | Active
